20 molecules from PubChem BioAssay AID493069 (Broad Institute, 2011) can be followed below.

The structures appear in SMILES notation. Values joined by “and” are separate entries in the source; they are usually repeats but may differ in a detail not shown here. Identical values can stand only once. Inconclusive results are not listed. Active and inactive are the calls of the source.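 Rule for the calls: active = growth-curve midpoint potency at or below a set limit tied to the top tested dose, or full inhibition throughout; inconclusive = flat partial inhibition between 30 and 70%, or poor fit; inactive = the rest.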

Tested on in one experiment: not listed separately
Put plainly: growth inhibition of resistant C. albicans with fluconazole, dose response, antifungal resistance reversal project, CaCi-8 resistant strain, dry powder, set 6 (AID 493069). The following applies: C. albicans CaCi-8 + fluconazole, Alamar Blue, 48 h; at 2.6 µM (top of the series). Summed up: (§1)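 Assay system: Candida albicans CaCi-8, fluconazole-resistant clinical isolate / Measured by: Alamar Blue fluorescence, excitation 544 nm, emission 590 nm / Schedule: compound exposure 48 h 37 °C, Alamar Blue 2 h RT / Measure: relative fungal growth from fluorescence / Medium: MOPS-buffered RPMI 1640 defined medium plus Pen/Strep / Probe or stimulus: fluconazole at 8 µg/mL in the growth medium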
Regarding `COc1ccc2c(c1)c1nc3n(c(=O)c1n2CC(=O)N1CCC(C)CC1)CCS3`, the growth change, negative = inhibition was -12.4% (inactive).

Staying with this experiment, now noted: C. albicans CaCi-8 + fluconazole, Alamar Blue, 48 h; at 26 µM (top of the series).
Regarding `O=C(Cn1c2ccccc2c2nc3n(c(=O)c21)CCCS3)c1ccc(F)cc1`, the growth change, negative = inhibition is -20.3% (inactive). Regarding `O=C(Cn1c2ccc(F)cc2c2nc3n(c(=O)c21)CCS3)N1CCCCC1`, the growth change, negative = inhibition is -17% (inactive). On to `O=C(Cn1c2ccc(F)cc2c2nc3n(c(=O)c21)CCS3)N1CCCC1`, for which the growth change, negative = inhibition is -25.5% (inactive). Regarding `O=C(Cn1c2ccccc2c2nc3n(c(=O)c21)CCS3)NCCc1ccc(Cl)cc1`, the growth change, negative = inhibition was -16.6% (inactive). As for `CCN(CC)C(=O)Cn1c2ccccc2c2nc3n(c(=O)c21)CCS3`, the growth change, negative = inhibition is 10.7% (inactive). For `O=C(Cn1c2ccc(F)cc2c2nc3n(c(=O)c21)CCS3)N1CCCCCC1`, the growth change, negative = inhibition is -36.1% (inactive). For `CCN(CC)C(=O)Cn1c2ccc(F)cc2c2nc3n(c(=O)c21)CCS3`, the growth change, negative = inhibition was 3.38% (inactive).

For a further experiment, the system named is C. albicans CaCi-8 + fluconazole, Alamar Blue, 48 h. Described as above.
Conditions: not given
Summed up: as §1
As for `O=C(Cn1c2ccccc2c2ccncc21)N1CCCCC1`, the AC50 was 26.2 µM.

For `O=C(O)Cn1nc(-c2ccccc2)c2ccccc21`, the AC50 was > 26 µM (inactive). For `O=C(Cn1c2ccccc2c2nc3n(c(=O)c21)CCS3)N1CCCC1`, the AC50 is 1.43 µM and 6.75 µM.

Regarding `COC(=O)Cn1nc(-c2ccc(C)cc2)c2ccccc21`, the AC50 is 13.8 µM. `COC(=O)Cn1nc(-c2ccccc2)c2ccccc21`: the AC50 was 4.99 µM. Same read-out and setting: to `O=c1c2[nH]c3ccccc3c2nc2n1CCS2` belongs 17.6 µM; to `O=C(Cn1c2ccccc2c2nc3n(c(=O)c21)CCS3)N1CCOCC1`, 4.83 µM; to `CC1CCN(C(=O)Cn2c3ccccc3c3nc4n(c(=O)c32)CCS4)CC1`, 5.56 µM. Regarding `CC1CCN(C(=O)Cn2c3ccc(F)cc3c3nc4n(c(=O)c32)CCCS4)CC1`, the AC50 is 22.9 µM. Take `O=C(Cn1c2ccccc2c2nc3n(c(=O)c21)CCS3)N1CCCCC1`: the AC50 is 3.88 µM. In the case of `O=c1c2[nH]c3ccc(F)cc3c2nc2n1CCS2`, the AC50 is 5.76 µM. Still for that read-out and setting: to `COC(=O)Cn1nc(-c2ccc(Cl)cc2)c2ccccc21` belongs 15.8 µM.
